ChEMBL document CHEMBL4359831, “Chemoproteomics of an Indole-Based Quinone Epoxide Identifies Druggable Vulnerabilities in Vancomycin-Resistant Staphylococcus aureus” (J Med Chem, 2019)
Values after ≈ are worked out from the molar mass of the structure shown. Each block holds one compound with its values, some of them ahead of it. Active and inactive are the calls of the source. The calls are words filed in the database; no cut-off is given here.

Assays:
Staphylococcus aureus [1] = experiment: Antibacterial activity against vancomycin-resistant Staphylococcus aureus HIP11714 after 16 to 18 hrs by CLSI M07-A10 protocol based dilution method; type: functional
Staphylococcus aureus [2] = experiment: Antibacterial activity against vancomycin-resistant Staphylococcus aureus HIP14300 after 16 to 18 hrs by CLSI M07-A10 protocol based dilution method; type: functional
Staphylococcus aureus [3] = experiment: Antibacterial activity against vancomycin-resistant Staphylococcus aureus SA-HIP-11983 after 16 to 18 hrs by CLSI M07-A10 protocol based dilution method; type: functional
Staphylococcus aureus [4] = experiment: Antibacterial activity against vancomycin-resistant Staphylococcus aureus SA-HIP-14300 after 16 to 18 hrs by CLSI M07-A10 protocol based dilution method; type: functional
Staphylococcus aureus [5] = experiment: Antibacterial activity against vancomycin-resistant Staphylococcus aureus 1002434 after 16 to 18 hrs by CLSI M07-A10 protocol based dilution method; type: functional
Staphylococcus aureus [6] = experiment: Antibacterial activity against vancomycin-resistant Staphylococcus aureus SA-71080 after 16 to 18 hrs by CLSI M07-A10 protocol based dilution method; type: functional
Staphylococcus aureus [7] = experiment: Antibacterial activity against vancomycin-resistant Staphylococcus aureus AIS100050 after 16 to 18 hrs by CLSI M07-A10 protocol based dilution method; type: functional
Staphylococcus aureus [8] = experiment: Antibacterial activity against vancomycin-resistant Staphylococcus aureus SA-HIP-15178 after 16 to 18 hrs by CLSI M07-A10 protocol based dilution method; type: functional
[9] = L-cysteine reactivity in pH 7.4 phosphate buffer at 100 uM preincubated for 1 hr followed by mono-bromobimane addition and measured after 30 mins by fluorescence based competition assay
[10] = L-cysteine reactivity in pH 7.4 phosphate buffer assessed as pseudo first order rate constant at 100 uM measured at 10 mins time interval up to 60 mins by HPLC analysis
Staphylococcus aureus [11] = experiment: Antibacterial activity against Staphylococcus aureus ATCC 29213 after 16 to 18 hrs by CLSI M07-A10 protocol based dilution method; type: functional
Summary of the method: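 MIC against ATCC 29213 determined by a previously described protocol; values in μg/mL.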

[12] = L-cysteine reactivity in pH 7.4 phosphate buffer assessed as compound remaining at 100 uM incubated for 1 hr by HPLC analysis
Staphylococcus aureus [13] = experiment: Bactericidal activity against vancomycin-resistant Staphylococcus aureus HIP11714 at 10 times MIC measured up to 24 hrs by time kill assay; type: functional, organism-based
[14] = Selectivity index, ratio of CC50 for African green monkey Vero cells to MIC90 for Staphylococcus aureus ATCC 29213; type: toxicity; conditions: read-out: Selectivity Index
Staphylococcus aureus [15] = experiment: Bactericidal activity against Staphylococcus aureus ATCC 29213 at 1 to 10 times MIC preincubated up to 24 hrs under shaking condition followed by bacterial plating on Tryptic Soy agar and measured after 18 to 20 hrs by time kill assay; type: functional, organism-based
Staphylococcus aureus [16] = experiment: Binding affinity to Staphylococcus aureus ATCC 29213 C-terminal His6-tagged MarR_12840 C61A mutant expressed in Escherichia coli BL21(DE3) cells up to 100 uM incubated for 1 hr by Rhodamine azide fluorescence dependent gel-based ABPP assay
Summary of the method: (§1)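 Recombinant His-tagged protein purified from E. coli by Ni-NTA affinity chromatography; wild-type and Cys-to-Ala variant treated with increasing alkyne quinone-epoxide probe (0–100 μM) for 1 h. Then Cu-catalysed click reaction with rhodamine-azide, SDS-PAGE resolution, and in-gel fluorescence visualisation of probe labelling.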

Staphylococcus aureus [17] = experiment: Binding affinity to soluble protein in Staphylococcus aureus ATCC 29213 cells after 1 hr by Rhodamine azide fluorescence dependent gel-based ABPP assay; type: functional, organism-based
Summary of the method: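 Live S. aureus cultures were treated with probe (10 μM, 1 h), then lysed and fractionated into soluble and membrane proteomes. Labelling was assessed by rhodamine-azide click and SDS-PAGE fluorescence.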

Staphylococcus aureus [18] = experiment: Cysteine reactivity in iodoacetamide treated Staphylococcus aureus ATCC 29213 cell lysates at 10 uM incubated for 1 hr by Rhodamine azide fluorescence dependent gel-based competitive ABPP assay; type: subcellular; conditions: Cell lysate
Summary of the method: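 Fractionated S. aureus soluble and membrane lysates were pretreated with excess iodoacetamide (10 mM), then chased with probe (10 μM). Read-out was rhodamine-azide click and SDS-PAGE in-gel fluorescence.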

Staphylococcus aureus [19] = experiment: Binding affinity to Staphylococcus aureus ATCC 29213 C-terminal His6-tagged MarR_12840 (Cys61 residue) expressed in Escherichia coli BL21(DE3) cells up to 100 uM incubated for 1 hr by Rhodamine azide fluorescence dependent gel-based ABPP assay
Summary of the method: (§2)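 Recombinant His-tagged MarR proteins were purified from E. coli by Ni-NTA, as wild type and as Cys→Ala variants (C61A MarR_12840; C12A MarR_05815). Proteins were labelled with probe at 0–100 μM for 1 h, then click with rhodamine-azide and SDS-PAGE fluorescence read-out.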

Staphylococcus aureus [20] = experiment: Binding affinity to soluble protein in Staphylococcus aureus ATCC 29213 cell lysates after 1 hr by Rhodamine azide fluorescence dependent gel-based ABPP assay; type: functional; conditions: Lysate
Summary of the method: (§3)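 S. aureus soluble or fractionated membrane lysates were incubated 1 h with alkyne probe (0.01–100 μM), then Cu-catalysed click with rhodamine-azide. Proteomes were resolved by SDS-PAGE and visualised by in-gel fluorescence (gel-based ABPP).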

Escherichia coli [21] = experiment: Binding affinity to membrane protein in Escherichia coli ATCC 25922 cell lysates after 1 hr by Rhodamine azide fluorescence dependent gel-based ABPP assay; type: functional; conditions: Lysate
Staphylococcus aureus [22] = experiment: Binding affinity to Staphylococcus aureus ATCC 29213 C-terminal His6-tagged MarR_05815 (Cys12 residue) expressed in Escherichia coli BL21(DE3) cells up to 100 uM incubated for 1 hr by Rhodamine azide fluorescence dependent gel-based ABPP assay; summary of the method: as §2
Escherichia coli [23] = experiment: Binding affinity to soluble protein in Escherichia coli ATCC 25922 cells after 1 hr by Rhodamine azide fluorescence dependent gel-based ABPP assay; type: functional, organism-based
Escherichia coli [24] = experiment: Binding affinity to membrane protein in Escherichia coli ATCC 25922 cells after 1 hr by Rhodamine azide fluorescence dependent gel-based ABPP assay; type: functional, organism-based
Staphylococcus aureus [25] = experiment: Binding affinity to Staphylococcus aureus ATCC 29213 C-terminal His6-tagged MarR_05815 C12A mutant expressed in Escherichia coli BL21(DE3) cells up to 100 uM incubated for 1 hr by Rhodamine azide fluorescence dependent gel-based ABPP assay; summary of the method: as §1
Staphylococcus aureus [26] = experiment: Binding affinity to membrane protein in Staphylococcus aureus ATCC 29213 cell lysates after 1 hr by Rhodamine azide fluorescence dependent gel-based ABPP assay; type: functional; conditions: Lysate; summary of the method: as §3
Escherichia coli [27] = experiment: Binding affinity to soluble protein in Escherichia coli ATCC 25922 cell lysates after 1 hr by Rhodamine azide fluorescence dependent gel-based ABPP assay; type: functional; conditions: Lysate

Activity [9]: Active
K [10]: 0.78 ×10⁻² /min
MIC (Staphylococcus aureus [11]): > 64 µg/mL
SMILES: CC(C)n1c2ccccc2c2ccc3c(c21)C(=O)C1OC1(c1ccccc1)C3=O (centres undefined)

MIC (Staphylococcus aureus [11]): 0.0625 µg/mL (≈ 0.164 µM)
SMILES: CC(C)n1c2ccccc2c2ccc3c(c21)C(=O)C1(c2ccccc2)OC1C3=O (centres undefined)
selectivity ratio [14]: > 200
Activity (Staphylococcus aureus [15]): Active

MIC (Staphylococcus aureus [11]): > 64 µg/mL
SMILES: COc1ccc(C23OC2C(=O)c2c(ccc4c5ccccc5n(C(C)C)c24)C3=O)cc1 (centres undefined)

MIC (Staphylococcus aureus [11]): > 64 µg/mL
SMILES: CC(C)n1c2ccccc2c2ccc3c(c21)C(=O)C1OC1(c1ccc(Br)cc1)C3=O (centres undefined)

MIC (Staphylococcus aureus [11]): 0.5 µg/mL (≈ 1.22 µM)
SMILES: COc1ccc(C23OC2C(=O)c2ccc4c5ccccc5n(C(C)C)c4c2C3=O)cc1 (centres undefined)

MIC (Staphylococcus aureus [11]): 1 µg/mL (≈ 2.17 µM)
SMILES: CC(C)n1c2ccccc2c2ccc3c(c21)C(=O)C1(c2ccc(Br)cc2)OC1C3=O (centres undefined)

Second part, the compound before the results:

SMILES: CN[C@H](CC(C)C)C(=O)N[C@H]1C(=O)N[C@@H](CC(N)=O)C(=O)N[C@H]2C(=O)N[C@H]3C(=O)N[C@H](C(=O)N[C@H](C(=O)O)c4cc(O)cc(O)c4-c4cc3ccc4O)[C@H](O)c3ccc(c(Cl)c3)Oc3cc2cc(c3O[C@@H]2O[C@H](CO)[C@@H](O)[C@H](O)[C@H]2O[C@H]2C[C@](C)(N)[C@H](O)[C@H](C)O2)Oc2ccc(cc2Cl)[C@H]1O [VANCOMYCIN]
MIC (Staphylococcus aureus [1]): > 64 µg/mL
MIC (Staphylococcus aureus [2]): > 64 µg/mL
MIC (Staphylococcus aureus [3]): 32 to 64 µg/mL (≈ 22.1 to 44.2 µM)
MIC (Staphylococcus aureus [4]): > 64 µg/mL
MIC (Staphylococcus aureus [5]): > 64 µg/mL
MIC (Staphylococcus aureus [6]): 32 to 64 µg/mL (≈ 22.1 to 44.2 µM)
MIC (Staphylococcus aureus [7]): 32 to 64 µg/mL (≈ 22.1 to 44.2 µM)
MIC (Staphylococcus aureus [8]): 32 to 64 µg/mL (≈ 22.1 to 44.2 µM)

SMILES: Cn1c2ccccc2c2ccc3c(c21)C(=O)C1OC1C3=O (centres undefined)
MIC (Staphylococcus aureus [11]): 4 µg/mL (≈ 14.4 µM)
Activity [12]: 27%

SMILES: CCCCCCCCCC(=O)N[C@@H](Cc1c[nH]c2ccccc12)C(=O)N[C@@H](CC(N)=O)C(=O)N[C@@H](CC(=O)O)C(=O)N[C@@H]1C(=O)NCC(=O)N[C@@H](CCCN)C(=O)N[C@H](CC(=O)O)C(=O)N[C@H](C)C(=O)N[C@@H](CC(=O)O)C(=O)NCC(=O)N[C@H](CO)C(=O)N[C@@H]([C@@H](C)CC(=O)O)C(=O)N[C@@H](CC(=O)c2ccccc2N)C(=O)O[C@@H]1C
Activity (Staphylococcus aureus [13]): Active

SMILES: Cc1cc2c([nH]c3ccccc32)c2c1C(=O)C1OC1C2=O (centres undefined)
MIC (Staphylococcus aureus [11]): > 16 µg/mL
Activity [12]: 86%

SMILES: CCc1cc2c3ccccc3n(C(C)C)c2c2c1C(=O)C1OC1C2=O (centres undefined)
MIC (Staphylococcus aureus [11]): 64 µg/mL (≈ 192 µM)
Activity [12]: 88%

SMILES: O=C1c2ccc3c4ccccc4n(-c4ccccc4)c3c2C(=O)C2OC12 (centres undefined)
MIC (Staphylococcus aureus [11]): 2 µg/mL (≈ 5.89 µM)
Activity [12]: 57%

SMILES: C#CCCCn1c2ccccc2c2ccc3c(c21)C(=O)C1OC1C3=O (centres undefined)
Activity [9]: Active
Activity (Staphylococcus aureus [16]): inactive
Activity (Staphylococcus aureus [17]): Active
Activity (Staphylococcus aureus [18]): inactive
Activity (Staphylococcus aureus [19]): Dose-dependent effect
Activity (Staphylococcus aureus [20]): Dose-dependent effect
Activity (Escherichia coli [21]): Active
Activity (Staphylococcus aureus [22]): Dose-dependent effect
Activity (Escherichia coli [23]): inactive
MIC (Staphylococcus aureus [11]): 1 µg/mL (≈ 3.04 µM)
Activity (Escherichia coli [24]): inactive
Activity (Staphylococcus aureus [25]): inactive
Activity (Staphylococcus aureus [26]): Active
Activity (Escherichia coli [27]): Active

SMILES: Cc1cc2c3ccccc3n(C(C)C)c2c2c1C(=O)C1OC1C2=O (centres undefined)
MIC (Staphylococcus aureus [11]): 4 µg/mL (≈ 12.5 µM)
Activity [12]: 84%

SMILES: C#CCCCn1c2ccccc2c2ccc3c(c21)C(=O)C1OC1(c1ccccc1)C3=O (centres undefined)
Activity [9]: Active
Activity (Staphylococcus aureus [17]): Active
Activity (Staphylococcus aureus [20]): inactive
MIC (Staphylococcus aureus [11]): > 64 µg/mL
Activity (Staphylococcus aureus [26]): Active

SMILES: CCn1c2ccccc2c2cc(C)c3c(c21)C(=O)C1OC1C3=O (centres undefined)
MIC (Staphylococcus aureus [11]): 2 µg/mL (≈ 6.55 µM)
Activity [12]: 93%

SMILES: O=C1c2ccc3c([nH]c4ccccc43)c2C(=O)C2OC12 (centres undefined)
MIC (Staphylococcus aureus [11]): 4 µg/mL (≈ 15.2 µM)
Activity [12]: 33%

SMILES: CCn1c2ccccc2c2ccc3c(c21)C(=O)C1OC1C3=O (centres undefined)
MIC (Staphylococcus aureus [11]): 2 µg/mL (≈ 6.87 µM)
Activity [12]: 33%
